From ChEMBL document CHEMBL1955769 (Bioorg Med Chem Lett, 2012) come the findings set out here.

Data set [1] deals with Mus musculus. The data set can be described thus: Toxicity in human HCT116 cells xenografted in BALB/c- nu.nu mouse assessed as relative body weight change at 45 mg/kg, po administered every alternate days for 14 days measured up to day 16. Conditions: in vivo, 336 h. Details: dose 45 mg/kg, route oral. The format is organism-based, HCT-116. The gist of the method:
(§1)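 Nude mice bearing HCT116 xenografts of 90–110 mm3, grouped as vehicle (0.1% Tween 80, n = 6) or treated (n = 7); oral dosing at 45 or 80 mg/kg on days 0, 2, 4, 6, 8, 10, 12 and 14. Tumor volume and body weight followed over 16 days; tumor effect given as T/C; two-tailed Student t-test versus control, with standard errors shown.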
For orientation: In xenograft studies the graft and the host belong to different species.

In the next data set the target is Histone deacetylase 1 (Homo sapiens, UniProt Q13547). As to the kind of experiment: Inhibition of HDAC1.
Data set [2] deals with HCT-116. The data set can be described thus: Induction of cell cycle arrest in human HCT116 cells assessed as accumulation at G0/G1 phase at 10 uM after 24 hrs by flow cytometry (reference value: 74.2 %). The data set is classed as functional. In short, it runs like this: (§2)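 HCT116 cells (1.0 × 10^6) were plated for 24 h, then exposed to compound for 24 or 48 h, with 0.1% DMSO as control. DNA staining used a BD Cycletest Plus DNA reagent kit, and phase percentages (subG1, G0/G1, S, G2/M) were scored; data representative of three independent experiments.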
Background: Flow cytometry measures light scatter and fluorescence of single cells or particles in a stream.

Data set [3] deals with HCT-116. As to the kind of experiment: Induction of cell cycle arrest in human HCT116 cells assessed as accumulation at G2/M phase at 10 uM after 24 hrs by flow cytometry (reference value: 9.5 %). The format is functional. In short, it runs like this: as §2
For the next data set, the target named is Histone deacetylase 2 (Homo sapiens, UniProt Q92769). As to the kind of experiment: Inhibition of HDAC2.
Data set [4] relates to Mus musculus. As to the kind of experiment: Toxicity in human HCT116 cells xenografted in BALB/c nu/nu mouse assessed as relative body weight change at 80 mg/kg, po for 14 days measured up to day 16. The format is organism-based, HCT-116. Details: dose 80 mg/kg, route oral. Conditions: in vivo, 336 h. The gist of the method:
as §1

Data set [5] in a line: Cmax in BALB/c mouse at 45 mg/kg, po by HPLC-ESI-MS/MS analysis. The data set is classed as ADME, organism-based. Details: dose 45 mg/kg, route oral. Conditions: in vivo.
Data set [6] has as its system HCT-116. As to the kind of experiment: Induction of cell cycle arrest in human HCT116 cells assessed as accumulation at S phase at 10 uM after 48 hrs by flow cytometry (reference value: 10.4 %). The data set is classed as functional. In short, it runs like this:
as §2

The test system of data set [7] is HCT-116. The data set can be described thus: Antiproliferative activity against human HCT116 cells after 3 days by WST-1 assay. Conditions: HCT-116, 72 h. The data set is classed as functional, cell-based. The gist of the method:
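HCT116 human colon cancer cells exposed to compounds for 3 days; growth read by WST-1 assay; IC50 derived from triplicate assays.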
(Tetrazolium dyes change colour on reduction, which living cells bring about.)

The test system of data set [8] is HCT-116. As to the kind of experiment: Induction of cell cycle arrest in human HCT116 cells assessed as accumulation at S phase at 10 uM after 24 hrs by flow cytometry (reference value: 10.6 %). The data set is classed as functional. The gist of the method:
as §2

Data set [9] in a line: Solubility of the compound in 10 % DMSO/Water. The format is physicochemical.
In data set [10] the test system is HCT-116. The data set can be described thus: Induction of cell cycle arrest in human HCT116 cells assessed as accumulation at G0/G1 phase at 10 uM after 48 hrs by flow cytometry (reference value: 81.9 %). The data set is classed as functional. The gist of the method: as §2
The nature of data set [11]: Half life in BALB/c mouse at 45 mg/kg, po by HPLC-ESI-MS/MS analysis. The format is ADME, organism-based. Details: dose 45 mg/kg, route oral. Conditions: in vivo.
Data set [12] deals with HCT-116. As to the kind of experiment: Induction of cell cycle arrest in human HCT116 cells assessed as accumulation at SubG1 phase at 10 uM after 24 hrs by flow cytometry (reference value: 5.7 %). The data set is classed as functional. In short, it runs like this: as §2
Data set [13] can be described thus: Tmax in BALB/c mouse at 45 mg/kg, po by HPLC-ESI-MS/MS analysis. The format is ADME, organism-based. Details: dose 45 mg/kg, route oral. Conditions: in vivo.
Data set [14] concerns HCT-116. As to the kind of experiment: Antitumor activity against human HCT116 cells xenografted in BALB/c nu/nu mouse assessed as suppression of tumor growth at 80 mg/kg, po administered every alternate days for 14 days measured up to 16 days relative to control. The format is functional. The gist of the method: as §1
In data set [15] the test system is HCT-116. As to the kind of experiment: Antitumor activity against human HCT116 cells xenografted in BALB/c nu/nu mouse assessed as suppression of tumor growth at 45 mg/kg, po administered every alternate days for 14 days measured up to day 16 relative to control. The data set is classed as functional. In short, it runs like this:
as §1

Data set [16] deals with HCT-116. As to the kind of experiment: Induction of cell cycle arrest in human HCT116 cells assessed as accumulation at SubG1 phase at 10 uM after 48 hrs by flow cytometry (reference value: 2.3 %). The format is functional. In short, it runs like this:
as §2

Data set [17] relates to HCT-116. The data set can be described thus: Induction of cell cycle arrest in human HCT116 cells assessed as accumulation at G2/M phase at 10 uM after 48 hrs by flow cytometry (reference value: 5.4 %). The data set is classed as functional. The gist of the method:
as §2

Values after ≈ are worked out from the molar mass of the structure shown.

Chain of Histone deacetylase 2 (Q92769 whole entry): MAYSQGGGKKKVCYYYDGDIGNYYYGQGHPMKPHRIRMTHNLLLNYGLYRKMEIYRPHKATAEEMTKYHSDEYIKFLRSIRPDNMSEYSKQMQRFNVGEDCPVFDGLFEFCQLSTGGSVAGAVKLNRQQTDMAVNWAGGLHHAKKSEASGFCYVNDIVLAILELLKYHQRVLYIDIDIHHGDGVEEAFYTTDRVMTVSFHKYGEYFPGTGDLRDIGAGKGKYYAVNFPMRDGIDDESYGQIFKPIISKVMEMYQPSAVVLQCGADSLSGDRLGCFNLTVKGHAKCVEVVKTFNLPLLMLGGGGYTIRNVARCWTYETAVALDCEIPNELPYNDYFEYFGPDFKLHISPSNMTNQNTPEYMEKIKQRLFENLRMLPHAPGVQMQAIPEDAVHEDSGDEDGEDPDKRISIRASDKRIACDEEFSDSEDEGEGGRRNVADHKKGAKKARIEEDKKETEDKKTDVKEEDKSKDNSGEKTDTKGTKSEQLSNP
Chain of Histone deacetylase 1 (Q13547 whole entry): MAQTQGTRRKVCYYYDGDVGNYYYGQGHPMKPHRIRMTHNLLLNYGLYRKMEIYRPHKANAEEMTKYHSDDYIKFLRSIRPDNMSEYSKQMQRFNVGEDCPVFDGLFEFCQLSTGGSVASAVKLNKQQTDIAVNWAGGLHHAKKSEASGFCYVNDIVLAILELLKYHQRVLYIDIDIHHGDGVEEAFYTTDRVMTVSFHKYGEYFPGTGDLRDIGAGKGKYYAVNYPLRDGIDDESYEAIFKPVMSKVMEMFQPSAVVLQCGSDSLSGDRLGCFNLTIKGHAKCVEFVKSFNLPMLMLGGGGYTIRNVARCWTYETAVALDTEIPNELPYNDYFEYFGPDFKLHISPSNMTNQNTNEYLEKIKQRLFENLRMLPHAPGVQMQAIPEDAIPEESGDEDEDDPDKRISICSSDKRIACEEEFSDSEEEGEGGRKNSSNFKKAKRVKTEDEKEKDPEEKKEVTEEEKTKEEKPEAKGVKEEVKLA

The IC50 is the concentration that gives 50% inhibition. A high value points to weaker potency in that assay. What is called Cmax is the peak of the concentration-time curve. As a reminder, the solubility is how much of the substance goes into solution per volume. Lower therefore signals a poorly soluble substance. What is called half-life is the time in which the quantity being followed falls by half. A higher half-life goes with slow loss. In general, Tmax refers to the time from dosing to the highest level. Broadly, the T/C is the ratio of treated to control. For the compound `CCN1CCN(C(=O)NCc2ccc(C(=O)Nc3cc(-c4cccs4)ccc3N)cc2)C(=O)C1=O`, the Activity entry in the data set with Mus musculus [1] was “Non-toxic”; with HCT-116 [2], 71.5%; with HCT-116 [3], 22.4%; with Mus musculus [4] it was “Non-toxic”; with HCT-116 [6], 2.8%; with HCT-116 [8], 3.8%. Further, the Activity is recorded as 75.3% with HCT-116 [10], 2.3% in the data set with HCT-116 [12], 1.4% in the data set with HCT-116 [16] and 20.5% in the data set with HCT-116 [17]. Besides, the IC50 against Histone deacetylase 1 turned out to be 50 nM; on Histone deacetylase 2, 670 nM; in the data set with HCT-116 [7] it was 510 nM. The compound also had a Cmax in [5] of 8.3 µM. The concentration in solution in [9] (solubility) was 600 µg/mL (≈ 1220 µM). For the same compound, the half-life in data set [11] is 2.2 h. Also, the time to peak (Tmax) in [13] is 1 h. The T/C with HCT-116 [14] was 47%; in the data set with HCT-116 [15] it was 60%.
As to `CN1CCN(C(=O)NCc2ccc(C(=O)Nc3cc(-c4cccs4)ccc3N)cc2)CC1`, the half-inhibitory concentration (IC50) against Histone deacetylase 1 stood at 80 nM; on Histone deacetylase 2 it was 800 nM; with HCT-116 [7] it was 530 nM. The compound also registered a solubility in data set [9] of 1000 µg/mL (≈ 2220 µM).
As for `Nc1ccc(-c2cccs2)cc1NC(=O)c1ccc(CN(CCO)Cc2ccc3c(c2)OCO3)cc1`, the 50% inhibitory concentration (IC50) at Histone deacetylase 1 stood at 60 nM; against Histone deacetylase 2 it was 740 nM; in the data set with HCT-116 [7], 490 nM. Moreover, in data set [9], the solubility was less than 100 µg/mL.
As for `Nc1ccc(-c2cccs2)cc1NC(=O)c1ccc(CNC(=O)N2CCOCC2)cc1`, the IC50 against Histone deacetylase 1 came to 100 nM; on Histone deacetylase 2, 880 nM; with HCT-116 [7], 440 nM.
In the case of `CCC(=O)NCc1ccc(C(=O)Nc2cc(-c3cccs3)ccc2N)cc1`, the IC50 against Histone deacetylase 1 came out at 40 nM; against Histone deacetylase 2, 470 nM; with HCT-116 [7], 560 nM. Also, the Activity in the data set on HCT-116 [2] is listed as 79.5%; in the data set on HCT-116 [3] it was 10.7%; with HCT-116 [6] it was 2.8%; with HCT-116 [8], 5.2%; with HCT-116 [10] it was 75%; in the data set with HCT-116 [12], 4.6%. For the same compound, the Activity in the data set with HCT-116 [16] was found to be 1.4%; in the data set with HCT-116 [17] it was 20.8%. This compound also came in with a solubility in [9] of 500 µg/mL (≈ 1320 µM).
Regarding `Nc1ccccc1NC(=O)c1ccc(CN(CCO)Cc2ccc3c(c2)OCO3)cc1`, the values for the half-inhibitory concentration (IC50) against Histone deacetylase 1, on Histone deacetylase 2 and in the data set with HCT-116 [7] were 1170 nM, 3360 nM and 1200 nM, respectively. Also, in data set [9], the solubility amounted to 200 µg/mL (≈ 477 µM).
For `Nc1ccccc1NC(=O)c1ccc(CNC(=O)OCc2cccnc2)cc1` [ENTINOSTAT], the Activity result is given as “Toxic” in the data set with Mus musculus [1]; 72.7% in the data set on HCT-116 [2]; 13.6% with HCT-116 [3]; 2.2% in the data set on HCT-116 [6]; 4.9% in the data set with HCT-116 [8]; 62.1% with HCT-116 [10]. Moreover, the values for the Activity with HCT-116 [12], with HCT-116 [16] and in the data set with HCT-116 [17] were 8.8%, 30.2% and 5.5%, respectively. In addition, the concentration for half-maximal inhibition (IC50) with HCT-116 [7] amounted to 760 nM. Moreover, the T/C in the data set on HCT-116 [15] came out at 51%.
